Results as given in ChEMBL document CHEMBL1132405, “Synthesis and SAR of 1-alkyl-2-phenylethylamine derivatives designed from N,N-dipropyl-4-methoxy-3-(2-phenylethoxy)phenylethylamine to discover sigma(1) ligands” (J Med Chem, 1999).

Columns and labels:
D(2) dopamine receptor = D(2) dopamine receptor (Rattus norvegicus, UniProt P61169); experiment: In vitro binding affinity at Dopamine receptor D2 of rat striatal membranes by [3H]-raclopride displacement.
[1] = (§1) In vitro binding affinity at Sigma opioid receptor type 1 on guinea pig brain membranes by [3H]pentazocine displacement.; set-up: species or system Membrane
Summary of the method: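 IC50 from displacement curves at 10 concentrations of each compound, each run in duplicate. Values are means of 1–3 separate experiments, with variation between experiments below 15%.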

[2] = as §1; set-up: species or system Membrane; remark: listed apart in the source

Sequence of D(2) dopamine receptor (P61169 whole entry): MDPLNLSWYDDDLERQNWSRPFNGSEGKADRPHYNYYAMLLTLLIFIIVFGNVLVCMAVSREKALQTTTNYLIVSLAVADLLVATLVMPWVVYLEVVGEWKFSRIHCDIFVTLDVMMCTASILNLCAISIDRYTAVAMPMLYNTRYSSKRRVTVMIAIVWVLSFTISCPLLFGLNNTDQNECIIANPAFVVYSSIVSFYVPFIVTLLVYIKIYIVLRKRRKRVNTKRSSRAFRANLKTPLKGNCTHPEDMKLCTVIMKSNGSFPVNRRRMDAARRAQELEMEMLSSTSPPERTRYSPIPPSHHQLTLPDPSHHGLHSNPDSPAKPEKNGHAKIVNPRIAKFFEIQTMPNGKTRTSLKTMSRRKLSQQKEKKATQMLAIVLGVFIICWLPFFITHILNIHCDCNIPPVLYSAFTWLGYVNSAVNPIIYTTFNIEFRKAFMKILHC

| Compound | IC50 (D(2) dopamine receptor) | IC50 [1] | IC50 [2] |
| --- | --- | --- | --- |
| CCCN(CCC)CCc1ccc(OC)c(OCCc2ccccc2)c1 | > 1000 nM | 1.5 nM |  |
| CCCNCCc1ccc(OC)c(OCCc2ccccc2)c1 | > 1000 nM |  |  |
| CCCNC(CCC(C)C)Cc1ccc(OC)c(OCCc2ccccc2)c1 (single isomer, unassigned; (-)) | > 1000 nM |  | 0.5 nM |
| CCCN(CCC)C(CC)Cc1ccc(OC)c(OCCc2ccccc2)c1 (stereo unspecified) | > 1000 nM |  |  |
| CCCCC(Cc1ccc(OC)c(OCCc2ccccc2)c1)NCCC (stereo unspecified) [listing 1 of 2 here] | > 1000 nM |  | 1.9 nM |
| CCCCC(Cc1ccc(OC)c(OCCc2ccccc2)c1)NCCC (stereo unspecified) [listing 2 of 2 here] |  |  | 34 nM |
| CCCCCCC(Cc1ccc(OC)c(OCCc2ccccc2)c1)NCCC (stereo unspecified) | > 1000 nM |  | 8.1 nM |
| CCCNC(CCC(C)C)Cc1ccc(OC)c(OCCc2ccccc2)c1 (stereo in doubt; 6i(+)) |  |  | 22 nM |
| CCCCC(Cc1ccc(OC)c(OCCc2ccccc2)c1)NCCC (single isomer, unassigned; (-)) | > 1000 nM |  | 0.7 nM |
| COc1ccc(CCN2CCCC2)cc1OCCc1ccccc1 | > 1000 nM |  |  |
| CCCC(Cc1ccc(OC)c(OCCc2ccccc2)c1)N(CCC)CCC (stereo unspecified) | > 1000 nM |  | 8.2 nM |
| CCCNC(CCC)Cc1ccc(OC)c(OCCc2ccccc2)c1 (stereo unspecified) | > 1000 nM |  | 4.1 nM |
| CCCNC(CC)Cc1ccc(OC)c(OCCc2ccccc2)c1 (stereo unspecified) | > 1000 nM |  | 1.8 nM |
| CCCNC(CCC(C)C)Cc1ccc(OC)c(OCCc2ccccc2)c1 (stereo in doubt; 6i) | > 1000 nM |  | 1.6 nM |
| CCCCCC(Cc1ccc(OC)c(OCCc2ccccc2)c1)NCCC (stereo unspecified) | > 1000 nM |  | 2.2 nM |
| COc1ccc(CCN)cc1OCCc1ccccc1 | > 1000 nM |  |  |
